Source: ChEMBL document CHEMBL3576819, “Design, synthesis, biological evaluation and molecular docking studies of phenylpropanoid derivatives as potent anti-hepatitis B virus agents” (Eur J Med Chem, 2015)

Assays:
[1] = Cytotoxicity against human HepG2.2.15 cells assessed as cell death after 9 days by MTT assay; format: cell-based, HepG2 2.2.15
Summary of the method: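 HepG2.2.15 cells (MEM, 10% FBS, 380 µg/ml G418, 37 °C, 5% CO2) seeded at 1×10^5 cells/ml, cultured 24 h, then exposed to various drug concentrations; drug-containing medium renewed every 3 d. OD read at 450 nm after 9 days; percent cell death calculated; CC50 = concentration killing 50% of cells. Means of at least two experiments.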

Hepatitis B virus [2] = assay: Antiviral activity against Hepatitis B virus infected in human HepG2.2.15 cells assessed as inhibition of HBsAg secretion by ELISA; format: functional, organism-based; details: HepG2 2.2.15
Summary of the method: (§1)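 HepG2.2.15 cells (MEM, 10% FBS, 380 µg/ml G418) seeded at 1×10^5 cells/ml, held 24 h at 37 °C, then treated with various drug concentrations; medium with drug renewed every 3 d for up to 9 d. Culture medium sampled on days 3, 6 and 9, stored at -20 °C, and assayed for secreted antigen. Lamivudine as positive control; IC50 = 50% inhibition of secretion; means of at least two experiments.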

Hepatitis B virus [3] = assay: Antiviral activity against Hepatitis B virus infected in human HepG2.2.15 cells assessed as inhibition of HBeAg secretion by ELISA; format: functional, organism-based; details: HepG2 2.2.15; summary of the method: as §1
[4] = Selectivity index, ratio of CC50 for human HepG2.2.15 cells to IC50 for Hepatitis B virus infected in human HepG2.2.15 cells assessed as inhibition of HBsAg secretion; format: functional
Summary of the method: (§2)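 Selectivity index computed as CC50/IC50, with CC50 from cell death of HepG2.2.15 cells after 9 days of treatment (OD 450 nm) and IC50 from 50% inhibition of HBeAg or HBsAg secretion in the same cells; medium with drug renewed every 3 d.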

[5] = Selectivity index, ratio of CC50 for human HepG2.2.15 cells to IC50 for Hepatitis B virus infected in human HepG2.2.15 cells assessed as inhibition of HBeAg secretion; format: functional; summary of the method: as §2

| Structure (SMILES) | CC50 at 216 h [1] | IC50 (Hepatitis B virus [2]) | IC50 (Hepatitis B virus [3]) | Ratio CC50/IC50 [4] | Ratio CC50/IC50 [5] |
| --- | --- | --- | --- | --- | --- |
| COc1ccc(C=O)cc1OC [3,4-DIMETHOXYBENZALDEHYDE] | > 1500 µM | – | – | – | – |
| COc1ccc(/C=C/C(=O)O)cc1OC [O,O'-DIMETHYLCAFFEIC ACID] | 535 µM | > 600 µM | > 600 µM | <0.89 | <0.89 |
| O=Cc1ccc2c(c1)OCO2 [PIPERONAL] | 1290 µM | – | – | – | – |
| COc1cc(/C=C/C(=O)O)cc(OC)c1OC [SINAPIC ACID METHYL ETHER] | 834 µM | > 600 µM | > 600 µM | <1.39 | <1.39 |
